In ChEMBL document CHEMBL1134318, “Design, synthesis, and biological characterization of bivalent 1-methyl-1,2,5,6-tetrahydropyridyl-1,2,5-thiadiazole derivatives as selective muscarinic agonists” (J Med Chem, 2001):
Converted amounts (≈) assume the structure as drawn.

Tests used:
[1] = biological target: T1, Muscarinic acetylcholine receptor M1 (Homo sapiens, UniProt P11229); test: Agonistic activity against M1 muscarinic receptor expressed in A9 L cells.; format: functional, cell-based, A9L
T1 sequence (P11229 whole entry): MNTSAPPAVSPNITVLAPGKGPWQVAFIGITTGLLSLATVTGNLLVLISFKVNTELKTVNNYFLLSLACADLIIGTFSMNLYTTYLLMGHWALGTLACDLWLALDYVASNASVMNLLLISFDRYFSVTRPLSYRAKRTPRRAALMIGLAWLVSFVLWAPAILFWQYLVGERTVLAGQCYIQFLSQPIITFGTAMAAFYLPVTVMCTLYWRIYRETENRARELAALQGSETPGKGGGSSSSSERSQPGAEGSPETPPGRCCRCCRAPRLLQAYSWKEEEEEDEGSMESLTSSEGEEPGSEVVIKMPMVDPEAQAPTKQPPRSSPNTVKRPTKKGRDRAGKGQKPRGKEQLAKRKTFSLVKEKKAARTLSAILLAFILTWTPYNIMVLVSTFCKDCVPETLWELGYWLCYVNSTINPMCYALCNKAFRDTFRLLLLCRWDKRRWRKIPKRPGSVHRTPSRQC

[2] = biological target: T1, Muscarinic acetylcholine receptor M1; test: (§1) Binding affinity towards M1 muscarinic receptor expressed in A9 L cells by displacing [3H](R)-QNB radioligand.
[3] = biological target: T2, Muscarinic acetylcholine receptor M4 (Homo sapiens, UniProt P08173); test: Agonist activity against M4 muscarinic receptor expressed in RBL-2H3 Mast cells.; format: functional, cell-based
T2 sequence (P08173 whole entry): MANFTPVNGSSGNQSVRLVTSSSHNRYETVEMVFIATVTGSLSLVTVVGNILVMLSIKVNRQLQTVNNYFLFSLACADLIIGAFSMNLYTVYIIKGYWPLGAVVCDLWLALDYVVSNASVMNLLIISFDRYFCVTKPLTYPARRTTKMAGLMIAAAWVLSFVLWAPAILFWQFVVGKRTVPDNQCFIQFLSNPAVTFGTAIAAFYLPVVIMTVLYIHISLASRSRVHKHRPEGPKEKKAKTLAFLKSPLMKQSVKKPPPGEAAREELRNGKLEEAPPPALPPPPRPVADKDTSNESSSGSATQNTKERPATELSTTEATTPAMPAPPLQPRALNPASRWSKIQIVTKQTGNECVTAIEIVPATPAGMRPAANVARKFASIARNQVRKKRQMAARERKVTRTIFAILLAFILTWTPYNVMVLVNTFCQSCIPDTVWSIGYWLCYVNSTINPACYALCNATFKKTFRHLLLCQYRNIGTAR
How it was run: (§2)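 RBL-2H3 mast cell subclone stably transfected with human M4 receptor (>1 × 10^5 receptors/cell). Agonist action read as degranulation, i.e. hexosaminidase released into the supernatant, following earlier M1 methods. Dose-response data fit to a one-site stimulation model for Smax and EC50.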

[4] = Maximum release of beta-hexosaminidase was determined as a measure of degranulation; format: functional; set-up: reference not given here; how it was run: as §2
[5] = Solubility in deionized water.; format: physicochemical; details: read-out: S
[6] = Solubility in Kreb-Heinsleit buffer.; format: physicochemical
[7] = biological target: T3, Muscarinic acetylcholine receptor M1 (Homo sapiens) (UniProt P11229); details: at 100 µM
T3 sequence (whole entry): T1 sequence (P11229 whole entry)

[8] = biological target: T2, Muscarinic acetylcholine receptor M4; test: Agonist activity against human M4 muscarinic receptor expressed in RBL-2H3 Mast cells; format: functional, cell-based; how it was run: as §2
[9] = biological target: T3, Muscarinic acetylcholine receptor M1 (Homo sapiens); test: Agonist activity at M1 receptor coupled to phosphoinositide metabolism at 100 uM expressed as percent stimulation above basal levels relative to carbachol response; format: functional
How it was run: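 Stably transfected A9 L cells (and/or NIH 3T3) expressing human M1 receptor; agonist-stimulated accumulation of [3H]-inositol phosphates measured at 100 µM test ligand. […] Mean (SEM) of two to five assays per compound.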

[10] = biological target: T1, Muscarinic acetylcholine receptor M1; test: Agonistic activity against M1 muscarinic receptor expressed in NIH 3T3 cells; format: functional, cell-based, NIH3T3
[11] = biological target: T4, Muscarinic acetylcholine receptor M5 (Homo sapiens) (UniProt P08912); test: Maximal level of stimulation as a percentage above basal levels.; format: functional
T4 sequence (whole entry): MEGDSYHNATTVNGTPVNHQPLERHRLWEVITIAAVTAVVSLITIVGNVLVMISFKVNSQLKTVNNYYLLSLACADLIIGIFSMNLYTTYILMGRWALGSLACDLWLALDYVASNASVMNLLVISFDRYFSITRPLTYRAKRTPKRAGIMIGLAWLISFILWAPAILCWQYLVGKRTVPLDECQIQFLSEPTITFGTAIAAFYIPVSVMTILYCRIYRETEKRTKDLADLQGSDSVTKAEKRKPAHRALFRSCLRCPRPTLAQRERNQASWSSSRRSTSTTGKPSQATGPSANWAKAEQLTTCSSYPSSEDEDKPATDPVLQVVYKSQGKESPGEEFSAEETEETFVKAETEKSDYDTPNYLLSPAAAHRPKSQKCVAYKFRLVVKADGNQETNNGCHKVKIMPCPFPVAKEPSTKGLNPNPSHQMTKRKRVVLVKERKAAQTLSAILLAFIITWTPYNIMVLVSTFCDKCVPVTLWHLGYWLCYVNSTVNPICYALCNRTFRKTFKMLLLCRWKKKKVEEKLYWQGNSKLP

[12] = biological target: T1, Muscarinic acetylcholine receptor M1; test: as §1; format: cell-based, L929
How it was run: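 Competition binding on A9 L cell membrane homogenates (human M1) with 0.1 nM [3H]-(R)-QNB and 14 test-ligand concentrations, 0.01 nM to 3 mM. Buffer 25 mM sodium phosphate pH 7.4 with 5 mM MgCl2, 2 h at room temperature.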

Compound | EC50 [1] [nM] | Ki [2] [nM] | EC50 [3] [nM] | Max release [4] [%] | PI metabolism [7] [%] | further results
CN1CCC=C(c2nsnc2SCCCCCCCCCCCCSc2nsnc2C2=CCCN(C)C2)C1 | 13000 | 0.69 | 1 | 54 | – | –
CN1CCC=C(c2nsnc2OCCCCCCCCCCOc2nsnc2C2=CCCN(C)C2)C1 | – | – | 1100 | 24 | 76 | solubility [5]: 25 mg/mL (≈ 46.9 mM); solubility [6]: 4 µg/mL (≈ 0.00751 mM)
CN1CCC=C(c2nsnc2OCCCCCCCCCCCCOc2nsnc2C2=CCCN(C)C2)C1 | – | 1.6 | 1.4 | 57 | 84 | solubility [5]: 20 mg/mL (≈ 35.7 mM); solubility [6]: 1.7 µg/mL (≈ 0.00303 mM)
CN1CCC=C(c2nsnc2OCCCOc2nsnc2C2=CCCN(C)C2)C1 | – | – | – | – | 21 | –
CN1CCC=C(c2nsnc2OCCOc2nsnc2C2=CCCN(C)C2)C1 | – | – | – | 39 | – | EC50 [8]: 3.9 µM; Stimulation [9]: 50%
CN1CCC=C(c2nsnc2OCCCCOc2nsnc2C2=CCCN(C)C2)C1 | – | – | – | – | 21 | –
CN1CCC=C(c2nsnc2OCCOCCOCCOCCOc2nsnc2C2=CCCN(C)C2)C1 | – | – | 5.2 | 43 | 56 | EC50 [10]: 290 nM; solubility [5]: > 1000 mg/mL; solubility [6]: 20 µg/mL (≈ 0.0362 mM); Smax [11]: -3.7%
CN1CCC=C(c2nsnc2OCCOCCOCCOCCOCCOc2nsnc2C2=CCCN(C)C2)C1 | – | 1.5 | – | – | < 10 | –
CN1CCC=C(c2nsnc2OCCCCCCCCOc2nsnc2C2=CCCN(C)C2)C1 | – | – | > 100000 | 1 | 8.2 | –
CCCCCCOc1nsnc1C1=CCCN(C)C1 | – | – | – | – | 47 | –
CC(=O)OCC[N+](C)(C)C | – | – | – | – | – | Smax [11]: 99%
CN1CCC=C(c2nsnc2OCCCCCCCCCOc2nsnc2C2=CCCN(C)C2)C1 | – | 0.84 | 20000 | 61 | 27 | –
CN1CCC=C(c2nsnc2OCCOCCOCCOc2nsnc2C2=CCCN(C)C2)C1 | – | – | – | – | < 10 | –
CN1CCC=C(c2nsnc2OCCCCCCCOc2nsnc2C2=CCCN(C)C2)C1 | – | – | > 100000 | 4 | -3 | –
CN1CCC=C(c2nsnc2OCCOCCOc2nsnc2C2=CCCN(C)C2)C1 | – | – | – | – | – | Ki [12]: 4.9 nM; Stimulation [9]: < 10%
CN1CCC=C(c2nsnc2OCCOCCOCCOCCOCCOCCOc2nsnc2C2=CCCN(C)C2)C1 | – | 1.9 | – | – | < 10 | –
C[N+](C)(C)CCOC(N)=O | – | – | – | 87 | – | Smax [11]: 110%
CN1CCC=C(c2nsnc2OCCCCCOc2nsnc2C2=CCCN(C)C2)C1 | – | – | – | – | -1 | –
CN1CCC=C(c2nsnc2OCCCCCCOc2nsnc2C2=CCCN(C)C2)C1 | – | – | > 100000 | 3 | 18 | –

The next lines start with results.

EC50 [1] [nM] | Ki [2] [nM] | EC50 [3] [nM] | Max release [4] [%] | PI metabolism [7] [%] | Compound | further results
79 | 14 | – | – | – | CN1CCC=C(c2nsnc2SCCCCCSc2nsnc2C2=CCCN(C)C2)C1 | –
1500 | 0.57 | 4.7 | 29 | – | CN1CCC=C(c2nsnc2SCCCCCCCCCCCSc2nsnc2C2=CCCN(C)C2)C1 | –
120 | 17 | – | – | – | CN1CCC=C(c2nsnc2SCCCCCCCCCSc2nsnc2C2=CCCN(C)C2)C1 | –
350 | 1.2 | – | – | – | CN1CCC=C(c2nsnc2SCCCSc2nsnc2C2=CCCN(C)C2)C1 | –
440 | 20 | – | – | – | CN1CCC=C(c2nsnc2SCCSc2nsnc2C2=CCCN(C)C2)C1 | –
590 | 0.87 | – | – | – | CN1CCC=C(c2nsnc2SCCCCCCSc2nsnc2C2=CCCN(C)C2)C1 | –
2100 | 0.32 | 0.6 | 61 | – | CN1CCC=C(c2nsnc2SCCCCCCCCCCSc2nsnc2C2=CCCN(C)C2)C1 | –
570 | 0.93 | – | – | – | CN1CCC=C(c2nsnc2SCCCCSc2nsnc2C2=CCCN(C)C2)C1 | –
180 | 7.6 | – | – | – | CN1CCC=C(c2nsnc2SCCCCCCCSc2nsnc2C2=CCCN(C)C2)C1 | –
920 | 5 | – | – | – | CN1CCC=C(c2nsnc2SCCCCCCCCSc2nsnc2C2=CCCN(C)C2)C1 | –
